The structures appear in SMILES notation.

The target in series [1] is T1, Neuronal acetylcholine receptor subunit alpha-7 (Rattus norvegicus, UniProt Q05941). The series can be described thus: Displacement of [3H]MLA from rat alpha7 nAChR.
Series [2] has as its target T1, Neuronal acetylcholine receptor subunit alpha-7. In words: Binding affinity to rat brain alpha7 nAChR.
The nature of series [3]: Ratio of drug uptake in cortex to cerebellum in mouse. The settings on record: in vivo. Format: ADME, organism-based.
In series [4] the test system is Nucleic Acid. In words: Ratio of drug uptake in cortex to cerebellum in pig. It counts as ADME, tissue-based, Sus scrofa. To be noted: in vivo.
For series [5], the target named is Neuronal acetylcholine receptor subunit alpha-7 (Homo sapiens, UniProt P36544). The series can be described thus: Binding affinity to alpha7 nAChR (unknown origin).
Sequence of Neuronal acetylcholine receptor subunit alpha-7 (Homo sapiens, UniProt P36544) (P36544 whole entry): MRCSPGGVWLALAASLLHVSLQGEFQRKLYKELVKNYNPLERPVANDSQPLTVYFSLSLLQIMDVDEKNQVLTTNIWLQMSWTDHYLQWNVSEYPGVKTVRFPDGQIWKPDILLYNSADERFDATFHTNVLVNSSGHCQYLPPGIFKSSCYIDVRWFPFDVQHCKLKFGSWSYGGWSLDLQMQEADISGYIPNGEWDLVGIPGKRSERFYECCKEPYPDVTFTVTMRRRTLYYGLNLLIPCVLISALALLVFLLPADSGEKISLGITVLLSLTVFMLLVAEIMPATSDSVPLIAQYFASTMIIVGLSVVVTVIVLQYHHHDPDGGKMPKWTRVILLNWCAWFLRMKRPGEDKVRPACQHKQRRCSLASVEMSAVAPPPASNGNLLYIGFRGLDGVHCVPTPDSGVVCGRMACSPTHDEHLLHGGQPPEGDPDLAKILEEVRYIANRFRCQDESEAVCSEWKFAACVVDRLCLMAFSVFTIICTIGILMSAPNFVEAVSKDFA
Series [6] addresses T1, Neuronal acetylcholine receptor subunit alpha-7. In words: Displacement of [125I]alpha-bungarotoxin from rat cortical membrane alpha7-nAChR after 150 mins by gamma-counting analysis.
The target is the same in series [7]. The series can be described thus: Displacement of [125I]alpha-bungarotoxin from Sprague-Dawley rat brain alpha7-nAChR after 3 hrs.
For series [8], the system named is Nucleic Acid. The series can be described thus: Ratio of drug uptake in cortex to cerebellum in CD-1 mouse at 0.67 MBq after 5 to 120 mins. To be noted: in vivo. It counts as ADME.
Series [9] can be described thus: Selectivity ratio of Ki for alpha4beta2 nAChR (unknown origin) to Ki for rat cortical membrane alpha7 nAChR.
Series [10] has as its system Nucleic Acid. In words: Ratio of drug uptake in cortex to cerebellum in Danish Landrace pig. It counts as ADME, tissue-based, Sus scrofa. To be noted: in vivo.
For series [11], the target named is T1, Neuronal acetylcholine receptor subunit alpha-7. In words: Displacement of [125I]-alpha-BTX from rat alpha7-nAChR after 2 hrs by scintillation counting analysis.
Series [12] in a line: Selectivity ratio of Ki for human 5HT3 receptor to Ki for rat cortical membrane alpha7 nAChR.
Series [13] can be described thus: Drug uptake in CD-1 mouse frontal cortex at 70 uCi, iv followed by compound washout by gamma-counting analysis. It counts as ADME, organism-based. The settings on record: in vivo. The procedure, abridged: (§1)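 Male CD-1 mice (25–30 g), three per time point. [18F] radiotracer (70 µCi, SA 8000–12000 mCi/µmol, in 0.2 mL saline) given by tail vein. Killed at several times up to 90 min. Dissected regions weighed and gamma counted against injectate standards, giving %ID/g.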

For series [14], the system named is Hippocampus. In words: Drug uptake in CD-1 mouse hippocampus at 70 uCi, iv followed by compound washout by gamma-counting analysis. Format: ADME, organism-based. The settings on record: in vivo. The procedure, abridged:
as §1

A short description of series [15]: Drug uptake in CD-1 mouse superior and inferior colliculus at 70 uCi, iv followed by compound washout by gamma-counting analysis. Format: ADME, organism-based. The settings on record: in vivo. The essentials:
(§2)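 Male CD-1 mice (25–30 g) given [18F]radioligand i.v. into a lateral tail vein (70 µCi, 8000–12000 mCi/µmol, in 0.2 mL saline). Killed by cervical dislocation at various times, three per time point. Brains dissected on ice; regions weighed and gamma-counted with injectate standards. Result as %ID/g.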

The test system of series [16] is Nucleic Acid. The series can be described thus: Ratio of drug uptake from cortex to cerebellum in CD-1 mouse after 90 mins. Format: ADME, tissue-based. The settings on record: 1.5 h.
Series [17] relates to Nucleic Acid. In words: Ratio of drug uptake from hippocampus to cerebellum in CD-1 mouse after 90 mins. Format: ADME, nucleic-acid assay. The settings on record: 1.5 h.
For series [18], the system named is Nucleic Acid. The series can be described thus: Ratio of drug uptake from superior and inferior colliculus to cerebellum in CD-1 mouse after 90 mins. Format: ADME, nucleic-acid assay. The settings on record: 1.5 h. The essentials: (§3)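 CD-1 mouse baseline biodistribution after i.v. [18F]radioligand (70 µCi, 8000–12000 mCi/µmol, in 0.2 mL saline), three mice per time point to 90 min. Regional gamma-counting gave %ID/g, and each region was expressed as a ratio to cerebellum.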

Series [19] relates to Cerebellum. The series can be described thus: Drug uptake in CD-1 mouse cerebellum at 0.07 mCi, iv after 90 mins in presence of 3-(1,4-Diazabicyclo[3.2.2]nonan-4-yl)dibenzo[b,d]-thiophene 5,5-dioxide. Format: ADME, organism-based. The settings on record: in vivo, 1.5 h.
The subject of another series is Brain. The series can be described thus: Drug uptake in CD-1 mouse other brain regions at 0.07 mCi, iv after 90 mins in presence of 3-(1,4-Diazabicyclo[3.2.2]nonan-4-yl)dibenzo[b,d]-thiophene 5,5-dioxide. It counts as ADME, organism-based. The settings on record: in vivo, 1.5 h. The procedure, abridged:
(§4)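 Male CD-1 mice. [18F]tracer (0.07 mCi, SA 11000 mCi/µmol, i.v.) co-injected with α7 antagonist blocker at 0.001, 0.0045 or 0.014 mg/kg, handled as in the dose-escalation blockade. Brain regions harvested at 90 min and gamma-counted. %ID/g, mean ± SD, n=3; ANOVA versus controls.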

Series [20] is described as follows: Drug uptake in CD-1 mouse superior and inferior colliculus at 0.07 mCi, iv after 90 mins in presence of 3-(1,4-Diazabicyclo[3.2.2]nonan-4-yl)dibenzo[b,d]-thiophene 5,5-dioxide. To be noted: in vivo, 1.5 h. Format: ADME, organism-based. The essentials: as §4
In series [21] the test system is Hippocampus. The series can be described thus: Drug uptake in CD-1 mouse hippocampus at 0.07 mCi, iv after 90 mins in presence of 3-(1,4-Diazabicyclo[3.2.2]nonan-4-yl)dibenzo[b,d]-thiophene 5,5-dioxide. The settings on record: in vivo, 1.5 h. Format: ADME, organism-based.
The test system of series [22] is Mus musculus. The series can be described thus: Toxicity in CD-1 mouse assessed as change in locomotor activity at 0.07 mCi, iv after 90 mins in presence of 7-(1,4-Diazabicyclo[3.2.2]nonan-4-yl)-2-fluorodibenzo[b,d]-thiophene 5,5-Dioxide. Format: organism-based. To be noted: in vivo, 1.5 h. The procedure, abridged:
(§5)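 CD-1 mice observed for behavioral and locomotor changes during self-blockade studies. [18F]tracer (0.07 mCi, i.v.) was co-injected with the non-radioactive ligand at 0.3 or 0.2 mg/kg i.v., dissolved in saline at pH 5.5. Brains were harvested at 90 min.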

Series [23] relates to Mus musculus. In words: Toxicity in CD-1 mouse assessed as change in behavioral activity at 0.07 mCi, iv after 90 mins in presence of 7-(1,4-Diazabicyclo[3.2.2]nonan-4-yl)-2-fluorodibenzo[b,d]-thiophene 5,5-Dioxide. The settings on record: in vivo, 1.5 h. It counts as organism-based. The procedure, abridged: as §5
In series [24] the test system is Cerebellum. The series can be described thus: Drug uptake in CD-1 mouse colliculus at 0.07 mCi, iv after 90 mins relative to drug uptake in CD-1 mouse cerebellum. It counts as ADME, organism-based. The settings on record: in vivo, 1.5 h.
Series [25] relates to Cerebellum. The series can be described thus: Drug uptake in CD-1 mouse cerebellum at 0.07 mCi, iv after 90 mins in presence of 3-(1,4-Diazabicyclo[3.2.2]nonan-4-yl)-6-fluorodibenzo[b,d]thiophene 5,5-Dioxide. It counts as ADME, organism-based. The settings on record: in vivo, 1.5 h. The procedure, abridged: (§6)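 Male CD-1 mice, n=3. [18F] radiotracer (70 µCi, 0.2 mL) given i.v. together with unlabeled blocker in saline pH 5.5. Brain regions dissected at 90 min, gamma counted, expressed as %ID/g.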

Series [26] relates to Cerebellum. In words: Drug uptake in CD-1 mouse cerebellum at 0.07 mCi, iv after 90 mins in presence of 7-(1,4-Diazabicyclo[3.2.2]nonan-4-yl)-2-fluorodibenzo[b,d]-thiophene 5,5-Dioxide. The settings on record: in vivo, 1.5 h. It counts as ADME, organism-based. The procedure, abridged:
as §6

The test system of series [27] is Cerebellum. In words: Ratio of clearance in CD-1 mouse cerebellum to clearance in CD-1 mouse other brain tissues at 70 uCi, iv followed by compound washout after 90 mins by gamma-counting analysis. It counts as ADME, organism-based. To be noted: in vivo, 1.5 h. The essentials:
as §3

The test system of series [28] is Cerebellum. In words: Drug uptake in CD-1 mouse cerebellum at 70 uCi, iv followed by compound washout by gamma-counting analysis. It counts as ADME, organism-based. The settings on record: in vivo. The essentials:
as §1

The test system of another series is Striatum. The series can be described thus: Drug uptake in CD-1 mouse striatum at 70 uCi, iv followed by compound washout by gamma-counting analysis. Format: ADME, organism-based. To be noted: in vivo. The essentials: as §2
For the next series, the system named is Thalamus. The series can be described thus: Drug uptake in CD-1 mouse thalamus at 70 uCi, iv followed by compound washout by gamma-counting analysis. To be noted: in vivo. It counts as ADME, organism-based. The procedure, abridged:
as §2

Series [29] concerns Nucleic Acid. In words: Ratio of drug uptake in cortex to cerebellum in CD-1 mouse by gamma-counting analysis. Format: ADME, tissue-based. The settings on record: in vivo.

T1 sequence (Q05941 whole entry): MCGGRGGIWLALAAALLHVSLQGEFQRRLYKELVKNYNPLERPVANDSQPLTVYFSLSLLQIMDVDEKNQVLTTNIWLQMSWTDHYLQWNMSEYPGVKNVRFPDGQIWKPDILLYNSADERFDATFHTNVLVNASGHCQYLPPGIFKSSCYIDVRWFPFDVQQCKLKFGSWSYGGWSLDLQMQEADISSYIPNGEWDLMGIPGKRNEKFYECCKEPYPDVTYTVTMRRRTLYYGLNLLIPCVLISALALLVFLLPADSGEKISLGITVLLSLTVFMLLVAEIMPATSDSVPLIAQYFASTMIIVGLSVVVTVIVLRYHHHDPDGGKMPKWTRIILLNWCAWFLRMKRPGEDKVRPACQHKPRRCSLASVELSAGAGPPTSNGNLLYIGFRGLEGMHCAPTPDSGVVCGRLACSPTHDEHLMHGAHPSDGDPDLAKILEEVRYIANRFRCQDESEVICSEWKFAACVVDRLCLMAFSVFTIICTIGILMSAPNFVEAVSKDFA

As to `[11CH3]N1CC2CN(c3ccc4oc5ccccc5c(=O)c4c3)CC2C1` (stereo unspecified), affinity in series [1] was put at a Ki of 11 nM. In other words, the double-digit nanomolar range.
Consider `[11CH3]N1CC2CN(c3ccc(-c4ccccc4)nn3)CC2C1` (stereo unspecified), for which, in series [2], the Ki came to 10.8 nM. Moreover, the Ratio in series [3] was determined as 0.2.
Turning to `[18F]c1ccc(-c2nnc(N3CCN4CCC3CC4)o2)cc1`, the Ratio with Nucleic Acid [4] stood at 0.8; in series [3], 0.4. The figures for the Ki in series [5] and in series [6] were 11.6 nM and 38 nM, respectively.
On to `[18F]c1ccccc1-c1cnc2c(c1)CC1(CN3CCC1CC3)O2` (stereo unspecified), for which the Ki is 0.2 nM in series [1] and 3.3 nM in [6]. In addition, in series [3], the Ratio was 0.8.
In series [7], `[11CH3]c1ccc(OC(=O)N2CCN3CCC2CC3)cc1` came in with a Ki of 46 nM. In addition, the Ratio in series [3] is given as 0.6.
`[125I]c1occc1-c1cnc2c(c1)CC1(CN3CCC1CC3)O2` (stereo unspecified): in the series with Nucleic Acid [8], the Ratio was determined as 0.6.
Consider `O=S1(=O)c2ccccc2-c2ccc(N3CCN4CCC3CC4)c(F)c21`, for which the Ratio Ki in series [9] came to 66.
Same read-out and setting: as for `O=S1(=O)c2ccc(I)cc2-c2ccc(N3CCN4CCC3CC4)cc21`, the figure is 63.
In [5], `CN1C[C@H]2CN(c3ccc4c(c3)C(=O)c3cc(N5C[C@@H]6CN([11CH3])[C@@H]6C5)ccc3-4)C[C@H]21` displayed a Ki of 0.092 nM.
`[11CH3]n1cccc1-c1nnc(N2CCN3CCC2CC3)o1`: in the series with Nucleic Acid [10], the Ratio is given as 1. The values for the Ki in series [11] and in series [6] were 2.2 nM and 20.4 nM, respectively.
With `O=S1(=O)c2ccccc2-c2c(N3CCN4CCC3CC4)ccc(F)c21`, the Ratio Ki in [9] is 210.
As to `O=[11C](Nc1ccc(Br)cc1)OC1CN2CCC1CC2` (stereo unspecified), the Ratio in series [3] amounted to 0.3.
For the compound `O=S1(=O)c2cc(N3CCN4CCC3CC4)ccc2-c2cccc(F)c21`, the Ratio Ki turned out to be 561 in series [12] and 1370 in series [9].
In the case of `O=S1(=O)c2ccc([18F])cc2-c2ccc(N3CCN4CCC3CC4)cc21`, the Drug uptake entry is reported as “Active” in series [13]; “Active” in the series on Hippocampus [14]; “Active” in series [15]; “Not Active” in the series on Cerebellum [19]; “Not Active” with Brain; “Not Active” in series [20]. Also, the Drug uptake result is reported as “Not Active” in the series on Hippocampus [21]; 80% in the series on Cerebellum [24]; “Active” in the series on Cerebellum [25]; “Active” in the series on Cerebellum [26]; “Active” with Cerebellum [28]; “Active” with Striatum. Besides, the Drug uptake entry in the series with Thalamus is listed as “Active”. In addition, the Ratio with Nucleic Acid [16] was found to be 2; in the series on Nucleic Acid [17], 3.1; with Nucleic Acid [18] it was 2; with Cerebellum [27], 4.5. In addition, the Activity entry in the series with Mus musculus [22] and in the series with Mus musculus [23] was “Non-toxic” each time.
Take `[11CH3]N1CC2CN(c3ccc(-c4ccc5[nH]ccc5c4)nn3)CC2C1` (stereo unspecified): the Ratio with Nucleic Acid [29] came out at 0.5. This compound gave a Ki in series [5] of 0.24 nM.
For the compound `O=S1(=O)c2ccc(F)cc2-c2ccc(N3CCN4CCC3CC4)cc21`, the values for the Ratio Ki in series [12] and in series [9] were 378 and 663, respectively.
